Published values of several laboratories.
Protocols differ between the studies behind these lines.
TRPC3: Short transient receptor potential channel 3 (TRPC3, Homo sapiens, UniProt Q13507)

CCNC(=O)c1cn(-c2ccc(-n3ccc(Cl)c(Cl)c3=O)cc2)nc1C(F)(F)F
inhibition (TRPC3; ion current, inhibitor, patch clamp; HEK293; 10 µM): > 90%

Cc1cc([C@@H](C)Nc2ccccc2C(=O)O)c2nc(N3CCC(F)(F)CC3)c(C#N)c(=O)n2c1
remaining binding (MAP kinase-interacting serine/threonine-protein kinase 2 (MKNK2, Homo sapiens, UniProt Q9HBH9); binding, competition with immobilised ligand; 10 µM): 100%

C=CC(=O)N1CCC(COCC(=O)N2CCN(c3nc(-c4cnc(N)nc4C(F)F)nc(N4CCOC[C@@H]4C)n3)CC2)CC1
remaining binding (Serine/threonine-protein kinase WNK4 (WNK4, Homo sapiens, UniProt Q96J92); binding, competition with immobilised ligand; 1 µM): 46%

C=CC(=O)N1C[C@@H](n2nc(C#Cc3c(F)cc4c(ncn4C4CC4)c3F)c(C(N)=O)c2NC)C[C@@H]1COC
inhibition (Serine/threonine-protein kinase 10 (STK10, Homo sapiens, UniProt O94804); enzyme activity, inhibitor, mobility shift; 1 µM): 64.6%

COc1ccc(CNC(=O)c2cc3c(cc2[N+](=O)[O-])OCO3)cc1
inhibition (Myeloperoxidase (MPO, Homo sapiens, UniProt P05164); enzyme activity, inhibitor; 5 µM): > 50%

CNc1ncc2c(/C=C/C(=O)N3CCC(OC)CC3)nn(Cc3cccc(C(F)(F)F)c3)c2n1
remaining activity (Tyrosine-protein kinase Fgr (FGR, Homo sapiens, UniProt P09769); enzyme activity, inhibitor, radiometric; 1 µM): 90%

CCOC(=O)c1cnn(-c2ccc(NC(=O)C(Cl)=C(Cl)Cl)cc2)c1C(F)(F)F
inhibition (TRPC3; ion current, inhibitor, patch clamp; HEK293; 10 µM): 88.6%

COc1cc(-c2cncc3c2CN(C)Cc2cc(N4CCNCC4)ccc2-3)cc(OC)c1OC
remaining activity (Interferon-induced, double-stranded RNA-activated protein kinase (EIF2AK2, Homo sapiens, UniProt P19525); enzyme activity, inhibitor; 1 µM): 102%

CCNC(=O)c1cnn(-c2ccc(-n3ccc(Cl)c(Cl)c3=O)cc2)c1C(F)(F)F
inhibition (TRPC3; ion current, inhibitor, patch clamp; HEK293; 10 µM): 95.7%

C=CC(=O)Nc1ccccc1C(=O)Nc1ccc(C#Cc2ccc(OC)cc2)nn1
inhibition (Fibroblast growth factor receptor 1 (FGFR1, Homo sapiens, UniProt P11362); enzyme activity, inhibitor, radiometric; 1 µM): 3%
